Assay outcomes (PubChem BioAssay)
Rows were chosen to be rich in hits. Some 3.1% of all compounds tested hit in one or more screens of this group.
rRNA inh HTS – selective bacterial rRNA inhibition in E. coli | actives 1.6% (n = 350,000) | E. coli WT GFP vs humanized-ribosome RFP mutants, fluorescence, 24 h; active compounds read low; DMSO median 0, no signal -100 | GFP signal change (wild-type ribosome), % (no concentration beside the values) | AID 720706;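 active = significant combined selectivity score with lowered wild-type GFP, culture density cut under 30%, mutant RFP and density less affected; inactive = any of these conditions unmet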
E-selectin induc – E-selectin induction on HUVECs. P16581. HUVEC E-selectin immunofluorescence imaging; normalized: neutral wells 0, TNF-alpha wells 100. activation, % at 7.58 µM. actives 0.37% (n = 260,000);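 active = mean E-selectin-positive cell signal at least 10% of the positive control, reached in at least 60% of replicates, without over 20% cell loss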
Target sequence (P16581 whole entry, looked up): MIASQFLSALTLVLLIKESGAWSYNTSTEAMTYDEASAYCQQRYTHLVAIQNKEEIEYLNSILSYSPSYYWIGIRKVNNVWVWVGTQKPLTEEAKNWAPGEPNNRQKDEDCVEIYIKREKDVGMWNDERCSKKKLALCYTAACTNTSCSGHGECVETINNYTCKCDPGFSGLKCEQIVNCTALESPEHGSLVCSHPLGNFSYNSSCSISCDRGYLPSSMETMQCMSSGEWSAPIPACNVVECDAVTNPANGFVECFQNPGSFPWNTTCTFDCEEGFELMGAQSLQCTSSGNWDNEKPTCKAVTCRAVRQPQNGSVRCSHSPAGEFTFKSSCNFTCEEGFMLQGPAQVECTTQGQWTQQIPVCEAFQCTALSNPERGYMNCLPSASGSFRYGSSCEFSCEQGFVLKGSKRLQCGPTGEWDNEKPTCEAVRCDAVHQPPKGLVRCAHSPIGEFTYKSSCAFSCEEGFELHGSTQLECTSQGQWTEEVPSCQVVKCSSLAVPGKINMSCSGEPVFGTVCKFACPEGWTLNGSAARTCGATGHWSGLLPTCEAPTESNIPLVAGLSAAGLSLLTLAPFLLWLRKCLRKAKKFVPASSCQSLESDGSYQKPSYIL
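System: HUVEC / Compound: single concentration / Signal: immunofluorescence imaging / Read-out: percent E-selectin-positive cells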
miR122 inh – blocks miR-122 activity in Huh7 sensor cells; activation (reporter increase), % at 12.5 µM; AID 602342; actives 0.3% (n = 340,000); Huh7 miR-122 Renilla luciferase sensor, 48 h; neutral wells = 0, positive control = 100;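 active = mean replicate activation score at least 90 and every replicate individually at or above 90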;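 also: higher luciferase means less miR-122 activity so hits act as miR-122 inhibitors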
DENV2 CPE rescue – DENV2-induced cell death inhibition. actives 1.7% (n = 350,000). DENV2-infected cells, cytopathic effect rescue, plate reader. AID 651640. CPE inhibition, % at 9.99 µM; in the data active = CPE inhibition above about 20%, passing the limit was not always enough; tested in BHK-21 cells
Cneo AK release – Cryptococcus neoformans lysis via adenylate kinase release | actives 0.2% (n = 360,000) | C. neoformans lysis, adenylate kinase release luminescence, 4 h; normalised: neutral wells 0, clomiphene wells 100 | lysis activity, % at 15 µM | AID 651654;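 active = mean lysis activity across replicates of at least 80%, whatever share of replicates individually reach that level; inactive = mean lysis activity below 80%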
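Signal: Adenylate kinase release luminescence | Assay system: Log-phase Cryptococcus neoformans yeast cells | Input: Cells at 5 × 10^6 per mL | Buffer or medium: Fresh YPD growth medium | Compound: Single dose | Schedule: Static 4 h at 37 °C with compound, 1 h detection | Controls: Clomiphene | Read-out: Luminescence rise reflecting yeast cell lysis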
Large screens that a line does not name were inactive; ! = repeats disagree; [ ] = another dose, or the depositor's remark.

C[C@@H]1CCCCO[C@@H](CN(C)C(=O)CCC(F)(F)F)[C@@H](C)CN([C@@H](C)CO)C(=O)c2cc(NC(=O)c3ccccc3)ccc2O1	DENV2 CPE rescue 157
O=C(CNc1ccc(Cl)cc1)NNC(=S)NCc1ccccc1	none (no result: miR122 inh, Cneo AK release)
COc1ccc(S(=O)(=O)N2C[C@@H](O)COC[C@@H]3O[C@@H](CC(=O)NCCCN4CCOCC4)CC[C@H]32)cc1	none
COc1cccc(/C=N/N(C)C2=NS(=O)(=O)c3ccccc32)c1O	none
CO[C@@H]1CN(C)C(=O)c2cc(NS(C)(=O)=O)ccc2OC[C@H](C)N(Cc2ccccn2)C[C@@H]1C	none (no result: DENV2 CPE rescue, Cneo AK release)
N#Cc1cc2cc3c(cc2nc1Cl)OCCO3	DENV2 CPE rescue 40.7 (no result: Cneo AK release)
O=C(NC1CCCC1)[C@H]1[C@H](CO)[C@H]2Cn3c(ccc(-c4ccncc4)c3=O)[C@H]2N1CCc1ccccc1	none
CN(C)S(=O)(=O)n1cc(/C=C(\NC(=O)c2ccccc2Cl)C(=O)NCCCn2ccnc2)c2ccccc21	miR122 inh 125 (no result: Cneo AK release)
O=C(C1CCCC1)N1CCCCN2[C@H](C1)[C@H](c1ccc(C#CC3(O)CCCC3)cc1)[C@@H]2CO	none (no result: rRNA inh HTS, E-selectin induc)
O=C(Nc1cccc(C(=O)O)c1)/C(=C\c1ccco1)NC(=O)c1ccccc1Cl	none (no result: E-selectin induc)
O=C(Nc1ccc(Cl)c(Cl)c1)N[C@@H]1CC[C@H](CCn2cc(C3CCCC3)nn2)O[C@@H]1CO	DENV2 CPE rescue 28 (no result: miR122 inh, Cneo AK release)
CC(C)[C@H]1C(=O)N[C@H](c2cccc(Cl)c2)CC=CC[C@@H](C)Oc2ccccc2C(=O)N1C (mixture of isomers)	none (no result: E-selectin induc, miR122 inh, DENV2 CPE rescue, Cneo AK release)
CN(C)c1ccc(/C=C/c2cccc[n+]2[O-])cc1	none (no result: E-selectin induc)
C[C@@H]1CCCCO[C@H](CN(C)S(=O)(=O)c2ccc(Cl)cc2)[C@@H](C)CN([C@H](C)CO)C(=O)c2cc(NC(=O)c3ccccc3)ccc2O1	none
Cn1cnc(S(=O)(=O)N[C@H]2C=C[C@@H](CC(=O)NCC3CC3)O[C@@H]2CO)c1	none
O=C(NC1CCCc2c1cnn2-c1ccc(F)cc1F)c1ccccc1N1CCOCC1 (stereo not drawn)	rRNA inh HTS -29
Cn1cnc(S(=O)(=O)N2CCCCN3[C@H](CO)[C@@H](c4ccc(-c5ccccc5)cc4)[C@H]3C2)c1	DENV2 CPE rescue 26
O=C(NCC[C@@H]1CC[C@@H](NS(=O)(=O)c2ccccc2)[C@H](CO)O1)c1ccccc1F	none (no result: miR122 inh)
COc1cccc(-c2ccc(CC[C@H]3O[C@H]4CC[C@H](CO)O[C@H]4C[C@@H]3NC(=O)CN(C)C)cc2)c1	none (no result: rRNA inh HTS, E-selectin induc, miR122 inh, Cneo AK release)
COc1ccc(C2N(c3ccccc3)C(=O)C2(F)F)cc1OC (stereo not drawn)	rRNA inh HTS -23
C[C@H]1CN([C@@H](C)CO)C(=O)c2cccc(NC(=O)Nc3ccccc3)c2O[C@@H]1CN(C)Cc1ccc(C(=O)Nc2ccccc2N)cc1	miR122 inh 153[16.7 µM]
Cc1noc(C)c1NC(=O)Nc1ccc2c(c1)C(=O)N([C@H](C)CO)C[C@@H](C)[C@@H](CN(C)C(=O)Nc1ccccc1)OCCCC[C@@H](C)O2	DENV2 CPE rescue 23
O=C(NNC(=O)c1ccccc1O)c1ccc(Br)cc1	rRNA inh HTS -24 (no result: E-selectin induc)
O=c1c(O)c(-c2cc(O)c(O)c(O)c2)oc2cc(O)cc(O)c12	rRNA inh HTS -24
O=C(CNCc1ccccc1Cl)Nc1cc(S(=O)(=O)N2CCOCC2)ccc1Cl	none (no result: E-selectin induc, miR122 inh)
CO[C@@H]1CN(C)C(=O)c2ccc(NC(C)=O)cc2OC[C@H](C)N(C(=O)CN(C)C)C[C@H]1C	none (no result: DENV2 CPE rescue)
COc1cc(OC)cc(-c2nc3ccccc3c(=O)n2OC(=O)c2ccc(Br)cc2)c1	rRNA inh HTS -25 (no result: miR122 inh, Cneo AK release)
C[C@@H](CN1C2=NC[C@H](Cc3ccccc3)N2C[C@H]1Cc1ccc(O)cc1)NC(=O)CCC1CCCCC1	DENV2 CPE rescue 40.8 (no result: miR122 inh)
COc1ccc(S(=O)(=O)NCCc2ccco2)cc1OC	none (no result: E-selectin induc)
C[C@@H]1CCCCO[C@@H](CN(C)Cc2ccc(C(=O)Nc3ccccc3N)cc2)[C@@H](C)CN([C@H](C)CO)C(=O)c2cc(N(C)C)ccc2O1	none (no result: E-selectin induc, miR122 inh, DENV2 CPE rescue, Cneo AK release)
C[C@H](CO)N1C[C@H](C)[C@@H](CN(C)Cc2ccccc2)Oc2ccc(NC(=O)Nc3ccccc3)cc2CC1=O	DENV2 CPE rescue 25 (no result: E-selectin induc)
CCOC(=O)C1=C(C)N(C[C@@H]2CC[C@@H](Cc3ccc4cc(OC)ccc4c3)O2)C(=O)NC1c1ccccc1 (stereo partly drawn)	DENV2 CPE rescue 49 (no result: miR122 inh)
CSCCC(N=C1NS(=O)(=O)c2ccccc21)C(=O)NCCc1ccccc1 (stereo not drawn)	DENV2 CPE rescue 58.5
Cc1ccc(SC[C@H](Cc2ccccc2)N2CC[C@@H](C)CCC2=O)cc1	DENV2 CPE rescue 94
C[C@H](CO)N1C[C@H](C)[C@H](CN(C)C(=O)NC2CCCCC2)Oc2ncc(C#Cc3cccc(F)c3)cc2C1=O	none
CC1CCN(c2ccc3nnc(CCC(=O)Nc4cccc(F)c4)n3n2)CC1	rRNA inh HTS -30
O=C(NCCn1cc(CN2C(=O)COC[C@H]2c2ccccc2)nn1)Nc1ccccc1	none (no result: rRNA inh HTS, E-selectin induc, miR122 inh)
O=C(C1CCCC1)N1CC2(C1)[C@H](c1ccccc1)[C@@H](CO)N2C(=O)c1cccnc1	none (no result: miR122 inh, Cneo AK release)
CC(C)OC(=O)CCCNc1ccc([N+](=O)[O-])cc1[N+](=O)[O-]	DENV2 CPE rescue 53 (no result: E-selectin induc)
COc1cc(OC)cc(-c2c(-c3cccs3)c3cc(-c4ccc(N(C)C)nc4)ccc3n2C)c1	DENV2 CPE rescue 33.6
COc1cc2[nH]c(C(=O)Nc3ccc4c(c3)OCCO4)cc2c(OC)c1OC	none (no result: E-selectin induc)
CNC[C@@H]1OCCCC[C@H](C)Oc2ccc(N(C)C)cc2C(=O)N([C@@H](C)CO)C[C@@H]1C	none (no result: DENV2 CPE rescue, Cneo AK release)
CCCN1C(=O)c2ccc(C(=O)Nc3cc(C)ccc3O)cc2C1=O	none (no result: E-selectin induc)
CCCNC(=O)C[C@H]1C[C@@H]2c3cc(N(C)C)ccc3O[C@@H]2[C@H](CO)O1	none
CCCC#Cc1ccc2c(c1)O[C@@H](CN(C)C(=O)Nc1ccccc1F)[C@H](C)CN([C@H](C)CO)S2(=O)=O	none
CC1CC(C)CN(C(=O)COC(=O)c2ccc([N+](=O)[O-])o2)C1 (stereo not drawn)	none
Cc1csc(SC(C)c2nc3scc(-c4ccccc4)c3c(=O)[nH]2)n1 (stereo not drawn)	rRNA inh HTS -24, DENV2 CPE rescue inconclusive (no result: Cneo AK release)
Clc1ccc(-n2nnnc2SCc2cn3ccccc3n2)cc1	none (no result: rRNA inh HTS, E-selectin induc, DENV2 CPE rescue)
O=C(Nc1cccc(Cl)c1)Nc1cccc(Cl)c1	none (no result: rRNA inh HTS, E-selectin induc, DENV2 CPE rescue)
COc1ccc(C(=O)Nc2ccnn2C2CCN(C(=O)c3cnsn3)CC2)cc1	DENV2 CPE rescue 39.7
